Consider 1 compound from paper PMC3793015 (Journal of agricultural and food chemistry, 2013).

The subject of one data set is RAW 264.7. Kind of data set: Cytotoxicity of α-MG. It is filed as cell-based, murine. As to conditions: read-out: IC50 (cytotoxicity); RAW 264.7, 24 h, 10% FBS delivery. An outline of the steps:
(§1)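 Cytotoxicity was judged by phase-contrast morphology and MTT reduction to formazan after exposure to increasing compound concentrations. Exposure was 24 h for RAW 264.7, MDM, HepG2 and HT-29, 8 h for PMA-differentiated THP-1, and 4 h for differentiated Caco-2. Delivery was DMSO into 10% FBS medium for RAW 264.7, THP-1 and HepG2; FBS-complexed compound at 10% FBS in RPMI 1640 for MDM; Tween 40 micelles for Caco-2 and HT-29.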

For a further data set, the system named is HT-29. Kind of data set: Cytotoxicity of α-MG. It counts as cell-based, human. The following applies: read-out: IC50 (cytotoxicity); HT-29, 24 h, Tween 40 delivery. The essentials:
as §1

The next data set has as its system MDM cells. Kind of data set: Cellular uptake and metabolism of α-MG. It is filed as in vitro ADME, human. The following applies: 24 h. An outline of the steps: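 Monocytes came from buffy-coat mononuclear cells, isolated on Ficoll and by clumping, then differentiated 6 days with 50 ng/mL M-CSF (97% CD14/CD11b-positive). Compound (3.3 μM) was delivered in 100% FBS, diluted to 10% FBS in RPMI 1640, for 24 h. Activated cultures first had 100 ng/mL LPS for 4 h, then a PBS wash. Medium and cells were analysed separately by RP-HPLC, including conjugates; mean ± SD, n ≥ 5.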

The next data set deals with MDM. Kind of data set: Cytotoxicity of α-MG. It counts as cell-based, human. As to conditions: read-out: IC50 (cytotoxicity), 24 h, 10% FBS delivery. An outline of the steps: as §1
In data set [1] the test system is IL-8 secretion by macrophage-like THP-1 cells. Kind of data set: IL-8 secretion. It is filed as cell-based, human. An outline of the steps:
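THP-1 cells, differentiated with 100 nM PMA for 48 h, were pretreated with compound added as a DMSO stock to 10% FBS medium, then stimulated with E. coli O111:B4 LPS. Supernatant IL-8 was measured by ELISA in LPS-treated and unstimulated cultures.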

Data set [2] has as its system IL-8 secretion by enterocyte-like Caco-2 cells. Kind of data set: IL-8 secretion into basolateral medium. It counts as cell-based, human. The essentials: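 Caco-2 monolayers were differentiated 21–25 days post-confluence on Transwell inserts. Compound in Tween 40 micelles went into the apical compartment, and IL-1β was added basolaterally. IL-8 in basolateral medium was measured by ELISA, with and without IL-1β.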

Data set [3] deals with LPS-induced production of NO in RAW 264.7 cells. Kind of data set: LPS-induced production of NO. It counts as cell-based, murine. The following applies: RAW 264.7, data not shown. The essentials:
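RAW 264.7 cells, 2 days post-confluence, were pretreated 2 h with compound (DMSO stock into 10% FBS medium). They were then stimulated 16 h with 5 ng/mL E. coli O111:B4 LPS. NO production was estimated as medium nitrite by the Griess reaction.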

A short description of data set [4]: Stability of α-MG during incubation in cell-free culture media. It counts as physicochemical. The following applies: for calculated rate of α-MG loss per hour: DMSO, 24 h incubation; for recovery of α-MG after 24 h incubation: Tween 40 micelles. An outline of the steps: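 Compound was incubated cell-free for 24 h at 37 °C in RPMI, MEM, DMEM or McCoy's 5A, sampled at 0, 4, 8 and 24 h, extracted and analysed by RP-HPLC. Vehicles tested were: DMSO into medium without FBS or with 10% FBS (final DMSO <0.03%); Tween 40 micelles (final <0.02%) in DMEM or McCoy's; compound preincubated 48 h in 100% FBS, diluted 1:10 in RPMI 1640. Mean ± SD, n = 3 dishes.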

Turning to `COc1c(O)cc2oc3cc(O)c(CC=C(C)C)c(O)c3c(=O)c2c1CC=C(C)C` [α-MG, α-mangostin], the results for the IC50 with RAW 264.7, with HT-29 and in the data set on MDM were 23 µM, 180 µM and > 12 µM, respectively. Further, the “free xanthones in spent medium, of initial α-MG” value with MDM cells (3.3 μM, control) is given as 57 ± 4%. In addition, the “free α-MG in cells, of total” value in the data set with MDM cells (3.3 μM, control) worked out at 22 ± 5%. In the data set on MDM cells (3.3 μM, control), the “glucuronidated/sulfated conjugates of α-MG in cells, of total” value is listed as 20 ± 10%. Moreover, in the data set on MDM cells, the “recovery of α-MG equivalents added” value came to 99 ± 12%. The “inhibition of IL-8 chemokine secretion” value in data set [1] (activated THP-1, 10 μM pretreatment 4 h, LPS 0.1 ng/mL 4 h) is recorded as 30–40%; in data set [2] (activated Caco-2, 15 μM pretreatment 4 h, IL-1β 5 ng/mL 16 h), 30–40%. For the same compound, the “effect on secretion of IL-8” value in data set [1] (nonactivated THP-1 cultures) and in data set [2] (nonactivated Caco-2 cultures) was “not altered” each time. Moreover, the “inhibition of LPS-induced production of NO” value in data set [3] (1 μM) is 50%; in data set [3] (3 μM) it was 61%; in data set [3] (10 μM), 78%. Further, the “calculated rate of α-MG loss per hour” value is reported as 3.2% in data set [4] (DMEM lacking FBS, cell free); 4.0% in data set [4] (MEM lacking FBS, cell free); 2.3% in data set [4] (McCoy's 5A lacking FBS, cell free); 2.7% in data set [4] (RPMI lacking FBS, cell free). Moreover, the “recovery of α-MG after 24 h incubation” value in data set [4] (DMEM without FBS, cell free) was found to be 110 ± 3; in data set [4] (McCoy's medium without FBS, cell free), 108 ± 4. Further, the “stability of α-MG during 24 h incubation” value in data set [4] (DMSO stock added to media (RPMI 1640, MEM, DMEM) with 10% (v/v) FBS, cell free) came to 101 ± 6%. Moreover, the “stability of α-MG after 24 h” value in data set [4] (added to 100% FBS diluted 1:10 (v:v) into RPMI 1640, cell free) came to 95 ± 8%.
